# Source: PubChem (several laboratories)
# Compounds with a hit are over-represented: about 2.1% of the library has one in this group of screens.
# p97 ATPase inh: inhibitors of human p97 ATPase; P55072; recombinant p97 ATPase, Kinase-Glo ATP luminescence, 3 h; inhibition, % at 8 µM; 220,000 tested, 0.42% active; AID 1481; in the data active = inhibition above about 15%;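 also: 0% = DMSO vehicle and 100% = wells lacking enzyme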
# Runt-SMMHC FRET: blocks binding of human RUNX1 Runt domain to CBFb-SMMHC; inhibition, % at 20 µM; Q01196+Q13951; 220,000 tested, 0.74% active; Cerulean-Runt/Venus-CBFb-SMMHC FRET ratio 530/480, 1 h;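 active = mean inhibition across duplicate retests at 20 µM reaching about 50%, limit read from the data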;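 also: 0% = DMSO wells and 100% = wells with excess untagged CBFb-SMMHC; inhibitors lower the FRET ratio by blocking Runt binding to CBFb-SMMHC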
# Target sequence (Q01196 whole entry, looked up, the tested form may be a part): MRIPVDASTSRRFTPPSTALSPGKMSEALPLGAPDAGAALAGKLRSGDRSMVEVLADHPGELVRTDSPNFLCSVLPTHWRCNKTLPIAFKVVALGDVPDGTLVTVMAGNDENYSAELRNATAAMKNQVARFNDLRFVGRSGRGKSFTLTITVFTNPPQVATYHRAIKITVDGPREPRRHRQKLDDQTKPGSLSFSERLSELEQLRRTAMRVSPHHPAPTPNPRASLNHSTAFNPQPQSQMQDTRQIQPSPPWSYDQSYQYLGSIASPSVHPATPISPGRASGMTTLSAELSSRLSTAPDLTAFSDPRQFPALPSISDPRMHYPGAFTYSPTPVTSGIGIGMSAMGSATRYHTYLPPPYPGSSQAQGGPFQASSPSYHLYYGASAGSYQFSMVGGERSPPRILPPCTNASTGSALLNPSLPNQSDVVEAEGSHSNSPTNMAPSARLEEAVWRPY
# Target sequence (Q13951 whole entry, looked up, the tested form may be a part): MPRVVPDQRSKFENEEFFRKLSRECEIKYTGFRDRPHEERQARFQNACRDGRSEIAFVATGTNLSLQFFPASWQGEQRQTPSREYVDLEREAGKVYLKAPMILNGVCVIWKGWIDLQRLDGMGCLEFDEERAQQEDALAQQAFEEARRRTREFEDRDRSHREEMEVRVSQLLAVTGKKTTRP
# Tb hexokinase: blocks Trypanosoma brucei hexokinase 1 activity; AID 1430; recombinant TbHK1, G6PDH-coupled NADH A340; 220,000 tested, 0.11% active; inhibition, % at 10 µM;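 active = inhibition of 50% or more in the single-dose primary screen; inactive = inhibition below 50%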
# Hck Nef HTS: human Hck-Nef kinase inhibition; P08631; Recombinant Hck-YEEI plus Nef, Z-Lyte FRET kinase assay; inhibition, % at 20 µM; 220,000 tested, 0.68% active;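 active = Hck-Nef kinase inhibition above about 50%, limit read from the data; inactive = inhibition below that limit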;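 also: 0% = DMSO with Hck plus Nef and 100% = Hck alone without Nef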
# Runt-CBFb FRET: inhibitors of human RUNX1 Runt domain binding to CBFb. Q01196+Q13951. Cerulean-Runt/Venus-CBFb FRET ratio 530/480, 1 h. inhibition, % at 20 µM. 220,000 tested, 0.46% active. AID 1496;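 active = inhibition over about 50% at 20 µM in the single-dose screen, limit read from the data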;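 also: 0% = DMSO wells and 100% = excess unlabeled CBFb competitor control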
#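 Measured by: fluorescence energy transfer, 422 nm excitation, 530/480 nm emission; Assay system: Cerulean-Runt domain; Medium: Tris pH 7.5 buffer with BSA; Measure: loss of energy transfer signal; Controls: 5 µM unlabeled CBFb as full-inhibition high control; Incubation: protein complex preformed 1 h, compound exposure 1 h, room temperature, dark.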
# RanGTP-Imp inh: disruptors of Ran-importin-beta complex formation – biochemical, FRET, CFP-Ran, YFP-importin-beta, homogeneous, primary screen. cell-free CFP-Ran/YFP-importin-beta FRET ratio. inhibition, % (concentration not given with the values). 300,000 tested, 1.1% active. AID 2216;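 active = more than half of the replicate wells show a fall in the fluorescence ratio signal beyond about 16%, limit read from the data, passing the limit was not always enough; inconclusive = exactly half of the replicate wells pass the set limit; inactive = fewer than half of replicates pass the limit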;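 also: 0% = DMSO wells and 100% = Ran loaded with GDP instead of GTP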
# * = called active by the depositor; ? = inconclusive; . = no result given.
SMILES,p97 ATPase inh,Runt-SMMHC FRET,Tb hexokinase,Hck Nef HTS,Runt-CBFb FRET,RanGTP-Imp inh
Clc1ccc(-c2ccnc(-n3cccc3)n2)s1,3,68*,-5,5,13,2
Cc1n[nH]c(C)c1Sc1ccccc1N=Cc1cc(Cl)cc([N+](=O)[O-])c1O,7,-2,6,-9,3,-2
S=c1[nH]nc(Cc2cccs2)n1-c1ccccc1Cl,0,18,-5,3,7,1
CCOC(=O)C1CCCN(C(=O)c2cc3c(OC)c(OC)c(OC)cc3[nH]2)C1 (stereo unspecified),.,.,.,.,.,0
COc1ccc(CCC(=O)NNC(=S)NCc2ccc(F)cc2)cc1,4,-4,6,19,-1,23*
COc1cccc(-c2nc(N)nc(SC)c2C#N)c1,-2,0,-10,8,-1,-5
CCCOC(=O)c1c(NC(=O)C2C3C=CC(C3)C2C(=O)O)sc2c1CCC(C)C2 (stereo unspecified),4,2,-1,20,3,-4
COc1cc2sc3ccc(-c4ccc(N(C)C)nc4)cc3c(=O)c2cc1OC,.,.,.,.,.,-3
COc1ccc(-n2nc(C(=O)NCC3CCCO3)c3ccccc3c2=O)cc1 (stereo unspecified),.,.,.,.,.,5
Cc1c(OCC(=O)NCc2cccnc2)ccc2c3c(c(=O)oc12)CCC3,.,.,.,.,.,-2
COc1ccc(C2C3=C(CC(C)(C)CC3=O)Oc3ncn(Cc4ccco4)c(=N)c32)cc1 (stereo unspecified),0,2,0,3,1,8
COCCN1C(=O)N[C@@H](c2cccc(F)c2)C(C(C)=O)=C1C,.,.,.,.,.,3
O=c1c2ccccc2oc2cc(NCCCn3ccnc3)ccc12,.,.,.,.,.,58*
COC(/C=C/Nc1ccc(Cl)cc1)=C(C#N)C#N,-4,4,6,18,0,27*
CSc1cccc(NC(=O)C2CCCN(S(=O)(=O)c3cnc[nH]3)C2)c1 (stereo unspecified),17*,2,-2,2,2,.
C=CCn1c2ccccc2c(=O)c2cc(C#CC3(O)CCCCC3)ccc21,.,.,.,.,.,161*
CCOc1ccc(N=c2oc3cc(O)ccc3cc2C(=O)NCC2CCCO2)cc1 (stereo unspecified),-1,106*,-16,35,121*,184*
Cn1c(=O)c2c(SCC(=O)N3CCOCC3)nc(-c3ccccc3F)nc2n(C)c1=O,.,.,.,.,.,0
CCCc1[nH]nc2c1C(c1ccc(O)c(OC)c1)C(C#N)=C(N)O2 (stereo unspecified),3,4,2,2,2,-1
COC1CCN(Cc2c(C(=O)N3CCN(C4CCCCC4)CC3)nc3ccccn23)CC1,.,.,.,.,.,104*
CCOC(=O)/C(C#N)=C/c1cc2ccc(C)cc2nc1Cl,6,-9,-2,2,-4,-3
c1coc(CNc2c3c(nc4ccccc24)CCC3)c1,2,44,-22,7,12,79*
CCOC(=O)c1c(-c2ccccc2)csc1NC(=O)c1cccc(N2C(=O)CCC2=O)c1,3,-6,-6,1,-1,-1
CC(=O)NCCN1C(=O)C2C3c4ccccc4C(c4ccccc43)C2C1=O (stereo unspecified),3,0,-1,-22,-1,0
COc1cc2c(cc1NC(=O)CC1SC(N3CCCC3)=NC1=O)oc1ccccc12 (stereo unspecified),6,-8,-16,0,-1,0
SMILES,p97 ATPase inh,Runt-SMMHC FRET,Tb hexokinase,Hck Nef HTS,Runt-CBFb FRET,RanGTP-Imp inh
CCC(=O)Nc1cccc(C2=NOC3(C2)C[C@@H](C(N)=O)N(C(=O)C(c2ccccc2)c2ccccc2)C3)c1 (stereo partly specified),.,0,-17,25,-3,26*
Cc1cc(-c2cccs2)c(C#N)c(=S)[nH]1,2,37,-6,-48,13,5
COc1cccc(N=c2oc3ccccc3cc2-c2nc3ccccc3[nH]2)c1,-18,-10,-22,39,-10,-5
Nc1c(C(=O)NCc2ccc(F)cc2)c2nc3ccccc3nc2n1CCCN1CCOCC1,-3,81*,-20,48,12,87*
Cc1noc(C)c1Cn1nc(C(=O)O)c2ccccc2c1=O,-1,2,6,1,-2,-3
O=C(Cc1ccc(-n2cnnn2)cc1)NC12CC3CC(CC(C3)C1)C2,4,3,3,3,0,5
Cc1[nH]c2ccccc2c1/C=C/c1nc2ccccc2c(=O)[nH]1,6,39,3,23,18,34*
CCCCC(=O)Nc1ccc(NC(=O)c2cnccn2)cn1,-2,-1,0,-15,1,172*
COc1ccc(C)cc1S(=O)(=O)Nc1ccncc1,2,-4,2,27,1,14*
COc1cc(NC(=O)c2cc(-c3ccc(C)cc3)on2)cc(OC)c1OC,.,.,.,.,.,2
O=c1[nH]c2cc3c(cc2cc1CN(Cc1nnnn1CC1CCCO1)C1CCCCC1)OCO3 (stereo unspecified),1,57*,-28,2,18,-103
COCCNC(=O)/C(C#N)=C/c1c(N2CCN(C)CC2)nc2ccccn2c1=O,.,.,.,.,.,97*
CCN1CCN(c2nc3ccccc3nc2C(C#N)S(=O)(=O)c2ccc(C)c(C)c2)CC1 (stereo unspecified),2,23,-13,-3,2,75*
Cc1ccc(S(=O)(=O)c2c(N)n(CCCN(C)C)c3nc4ccccc4nc23)cc1,1,21,-33,94*,8,1
CCOC(=O)C1=C(C)NC(=O)C1CC(=O)O (stereo unspecified),2,0,-9,1,0,-4
Cc1ccc(C2C3CSCC=C3C(C#N)=C(N)C2(C#N)C#N)cc1 (stereo unspecified),4,-23,0,-6,-5,16*
CCCCNc1nc2sc3c(c2c(=O)n1-c1cccc(Cl)c1)CCN(C)C3,2,126*,-45,-24,49,30*
CC(C)Sc1nc(N)c2c3c(sc2n1)CN(C)CC3,4,29,-55,-1,13,21*
COc1nc(-c2cccc([N+](=O)[O-])c2)nc2ccccc12,4,0,-3,21,-1,-3
CC1(C(=O)O)Sc2[nH]c(=O)sc2C2c3ccccc3OC(=O)C21 (stereo unspecified),6,2,-8,-1,13,48*
COc1ccc(-n2c(N)c(C(=O)NCC3CCCO3)c3nc4ccccc4nc32)c(OC)c1 (stereo unspecified),5,106*,-20,75*,44,52*
